Test results reported in publication PMC7161550 (British Journal of Pharmacology, 2020).
Where “and” joins values, the source holds several entries; their conditions need not be identical. Equal values may be shown once.

What was measured:
[1] = type: in vivo; settings: rat, 10 mg·kg^−1 p.o.
MDR1 = MDR1 (Homo sapiens, UniProt P08183); assay: Bidirectional permeability in MDCKII‐MDR1 monolayers; type: in vitro ADME
Outline: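 Bidirectional (A–B, B–A) permeability of test compound at 10 μM across MDCKII‑MDR1 and parental monolayers. A positive control substrate (5 μM) was included; PSC833 (10 μM) and a second inhibitor (100 μM) served as MDR1 inhibitors. Net efflux ratio = ER(MDR1) − ER(MDCKII).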

[2] = tested on: human solute carrier (SLC) transporters; assay: Accumulation of BIA 10‐2474 in transporter‐expressing and control cells; type: in vitro ADME; settings: transporter‐expressing vs control cell, all conditions tested
Outline: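 Test compound accumulation was compared between transporter-expressing and control cells, expressed as transporter-specific fold accumulation. Transfected lines: CHO‑K1 (OAT1, OCT1), HEK293 (OAT3, OATP1B1, OATP1B3), MDCKII (OCT2, MATE1, MATE2‑K). Transporter activity was confirmed with positive control substrate or inhibitor.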

human OATP1B3 = human OATP1B3 (Homo sapiens, UniProt Q9NPD5); assay: Transporter inhibition, probe substrate accumulation; type: in vitro ADME; settings: 0.033–33.3 μM
Outline: (§1)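 Inhibition of probe substrate accumulation in transfected cells: CHO‑K1 for OAT1 and OCT1; HEK293 for OAT3, OATP1B1 and OATP1B3; MDCKII for OCT2, MATE1 and MATE2‑K. Each transporter's activity was confirmed with a positive control substrate or inhibitor.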

CYP2A6 = CYP2A6 (Homo sapiens, UniProt P11509); assay: CYP inhibition, pooled human liver microsomes; type: in vitro ADME; settings: 0.33–99.2 μM, co‐ and pre‐incubation
Outline: (§2)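 The rate of metabolite formation was measured; testosterone was one CYP3A4 substrate. Controls: solvent vehicle, enzyme-selective inhibitors, mechanism-based inhibitors. Analysis by HPLC with online radio-detection or LC/MS/MS.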

rat brain = assay: Brain histopathology and behaviour in rats dosed 1 to 28 days; type: in vivo; settings: rat, 10, 30 or 100 mg·kg^−1·day^−1 p.o.
CYP3A4 = CYP3A4 (Homo sapiens, UniProt P08684); assay: CYP inhibition, pooled human liver microsomes; type: in vitro ADME
Sequence of CYP3A4 (P08684 whole entry): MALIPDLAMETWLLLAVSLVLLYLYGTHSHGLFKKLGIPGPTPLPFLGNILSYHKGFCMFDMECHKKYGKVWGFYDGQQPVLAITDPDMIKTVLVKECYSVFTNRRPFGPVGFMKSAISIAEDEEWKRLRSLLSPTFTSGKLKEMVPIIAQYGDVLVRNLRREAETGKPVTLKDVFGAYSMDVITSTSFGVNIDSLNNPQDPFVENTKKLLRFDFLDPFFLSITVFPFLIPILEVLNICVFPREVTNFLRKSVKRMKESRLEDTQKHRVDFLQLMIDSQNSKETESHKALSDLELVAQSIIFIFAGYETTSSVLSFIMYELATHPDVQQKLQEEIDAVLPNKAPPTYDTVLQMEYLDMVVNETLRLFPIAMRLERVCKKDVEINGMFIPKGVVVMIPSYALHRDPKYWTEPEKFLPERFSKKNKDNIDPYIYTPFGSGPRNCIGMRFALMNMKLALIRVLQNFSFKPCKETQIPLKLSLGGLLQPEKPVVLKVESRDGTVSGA
Outline: as §2

CYP2D6 = CYP2D6 (Homo sapiens, UniProt P10635); assay: CYP inhibition, pooled human liver microsomes; type: in vitro ADME
Sequence of CYP2D6 (P10635 whole entry): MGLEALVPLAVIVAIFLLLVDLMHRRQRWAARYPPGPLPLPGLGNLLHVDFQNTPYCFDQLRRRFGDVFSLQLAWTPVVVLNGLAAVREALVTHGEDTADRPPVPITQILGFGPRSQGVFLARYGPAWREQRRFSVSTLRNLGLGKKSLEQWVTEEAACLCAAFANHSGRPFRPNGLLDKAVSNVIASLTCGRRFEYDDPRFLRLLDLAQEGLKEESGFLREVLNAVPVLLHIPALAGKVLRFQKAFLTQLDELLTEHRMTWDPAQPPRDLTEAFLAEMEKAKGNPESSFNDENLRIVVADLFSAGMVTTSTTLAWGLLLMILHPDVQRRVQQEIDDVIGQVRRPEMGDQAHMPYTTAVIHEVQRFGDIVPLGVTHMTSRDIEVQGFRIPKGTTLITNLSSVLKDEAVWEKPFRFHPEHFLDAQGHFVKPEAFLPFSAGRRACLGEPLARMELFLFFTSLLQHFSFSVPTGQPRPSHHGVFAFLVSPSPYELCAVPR
Outline: as §2

human OATP1B1 = human OATP1B1 (Homo sapiens, UniProt Q9Y6L6); assay: Transporter inhibition, probe substrate accumulation; type: in vitro ADME; settings: 0.033–33.3 μM
Sequence of human OATP1B1 (Q9Y6L6 whole entry): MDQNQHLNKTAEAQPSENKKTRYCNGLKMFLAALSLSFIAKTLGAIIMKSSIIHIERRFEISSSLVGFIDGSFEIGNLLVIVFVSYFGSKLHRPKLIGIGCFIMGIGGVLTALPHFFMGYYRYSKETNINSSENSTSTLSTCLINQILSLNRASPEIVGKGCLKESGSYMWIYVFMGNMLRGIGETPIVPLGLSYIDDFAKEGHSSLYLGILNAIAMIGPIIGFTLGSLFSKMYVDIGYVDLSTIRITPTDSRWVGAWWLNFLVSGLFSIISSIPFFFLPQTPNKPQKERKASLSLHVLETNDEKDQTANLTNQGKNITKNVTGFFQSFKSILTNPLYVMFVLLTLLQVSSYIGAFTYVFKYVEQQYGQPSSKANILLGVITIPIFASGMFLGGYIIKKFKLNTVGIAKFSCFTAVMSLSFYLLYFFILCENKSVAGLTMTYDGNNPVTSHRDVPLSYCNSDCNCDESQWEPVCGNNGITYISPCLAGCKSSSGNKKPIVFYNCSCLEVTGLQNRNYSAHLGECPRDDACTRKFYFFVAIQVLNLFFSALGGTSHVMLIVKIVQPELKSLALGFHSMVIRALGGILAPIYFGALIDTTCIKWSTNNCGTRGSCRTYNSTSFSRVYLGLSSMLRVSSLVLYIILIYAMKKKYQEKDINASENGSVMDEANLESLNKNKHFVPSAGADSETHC
Outline: as §1

OAT3 = OAT3 (Homo sapiens, UniProt Q8TCC7); assay: as above; type: in vitro ADME; settings: HEK293 cells stably transfected with OAT3
Outline: as §1

OCT1 = OCT1 (Homo sapiens, UniProt O15245); assay: as above; type: in vitro ADME; settings: CHO-K1 cells stably transfected with OCT1
Outline: as §1

CaI‐PLA2 (PLA2G6) = CaI‐PLA2 (PLA2G6) (Rattus norvegicus, UniProt P97570); assay: ABPP ex vivo, rat brain after oral BIA 10‐2474; type: in vivo
Sequence of CaI‐PLA2 (PLA2G6) (P97570 whole entry): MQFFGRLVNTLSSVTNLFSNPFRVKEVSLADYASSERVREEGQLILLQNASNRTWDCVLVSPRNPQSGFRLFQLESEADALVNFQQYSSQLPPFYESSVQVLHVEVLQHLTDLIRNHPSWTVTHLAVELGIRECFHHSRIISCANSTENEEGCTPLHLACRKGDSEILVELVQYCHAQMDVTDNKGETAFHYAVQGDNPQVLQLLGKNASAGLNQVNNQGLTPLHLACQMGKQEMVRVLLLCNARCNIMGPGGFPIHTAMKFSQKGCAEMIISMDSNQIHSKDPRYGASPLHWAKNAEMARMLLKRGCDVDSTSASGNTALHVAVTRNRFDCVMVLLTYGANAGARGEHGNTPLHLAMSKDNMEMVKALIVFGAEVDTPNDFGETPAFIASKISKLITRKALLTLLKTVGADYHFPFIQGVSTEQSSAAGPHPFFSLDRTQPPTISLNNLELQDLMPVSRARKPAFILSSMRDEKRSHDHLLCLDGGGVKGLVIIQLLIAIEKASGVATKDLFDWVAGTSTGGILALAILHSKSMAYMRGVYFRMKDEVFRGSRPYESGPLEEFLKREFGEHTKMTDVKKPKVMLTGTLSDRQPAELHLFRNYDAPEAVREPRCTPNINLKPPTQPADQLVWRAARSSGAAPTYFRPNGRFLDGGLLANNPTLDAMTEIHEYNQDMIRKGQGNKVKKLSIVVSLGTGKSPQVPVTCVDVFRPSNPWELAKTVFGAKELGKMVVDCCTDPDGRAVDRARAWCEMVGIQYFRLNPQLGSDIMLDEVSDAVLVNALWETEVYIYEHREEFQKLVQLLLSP

CYP2C9 = CYP2C9 (Homo sapiens, UniProt P11712); assay: CYP inhibition, pooled human liver microsomes; type: in vitro ADME; settings: 0.33–99.2 μM, co‐ and pre‐incubation
Outline: as §2

CYP2C19 = CYP2C19 (Homo sapiens, UniProt P33261); assay: CYP inhibition, pooled human liver microsomes; type: in vitro ADME; settings: 0.33–99.2 μM, co‐ and pre‐incubation
Outline: as §2

OCT2 = OCT2 (Homo sapiens, UniProt O15244); assay: Transporter inhibition, probe substrate accumulation; type: in vitro ADME; settings: MDCKII cells stably transfected with OCT2
Sequence of OCT2 (O15244 whole entry): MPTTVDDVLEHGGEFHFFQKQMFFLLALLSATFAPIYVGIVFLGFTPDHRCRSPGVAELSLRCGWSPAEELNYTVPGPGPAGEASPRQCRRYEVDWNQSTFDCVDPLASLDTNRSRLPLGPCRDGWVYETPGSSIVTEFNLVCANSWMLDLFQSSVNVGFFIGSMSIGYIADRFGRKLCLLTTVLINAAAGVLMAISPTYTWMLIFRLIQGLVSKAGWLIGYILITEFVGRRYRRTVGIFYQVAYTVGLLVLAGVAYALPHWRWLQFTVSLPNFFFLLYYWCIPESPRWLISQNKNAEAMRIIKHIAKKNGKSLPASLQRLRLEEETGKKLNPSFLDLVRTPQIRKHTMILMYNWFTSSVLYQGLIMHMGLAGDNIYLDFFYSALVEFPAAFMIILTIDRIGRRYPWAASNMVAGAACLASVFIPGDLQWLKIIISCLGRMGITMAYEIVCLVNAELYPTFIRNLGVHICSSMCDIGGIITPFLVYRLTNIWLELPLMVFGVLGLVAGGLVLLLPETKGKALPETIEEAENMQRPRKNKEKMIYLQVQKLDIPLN
Outline: as §1

BCRP = molecular target: T1, BCRP (Homo sapiens, UniProt Q9UNQ0); assay: Bidirectional permeability in MDCKII‐BCRP monolayers; type: in vitro ADME
T1 sequence (Q9UNQ0 1-655): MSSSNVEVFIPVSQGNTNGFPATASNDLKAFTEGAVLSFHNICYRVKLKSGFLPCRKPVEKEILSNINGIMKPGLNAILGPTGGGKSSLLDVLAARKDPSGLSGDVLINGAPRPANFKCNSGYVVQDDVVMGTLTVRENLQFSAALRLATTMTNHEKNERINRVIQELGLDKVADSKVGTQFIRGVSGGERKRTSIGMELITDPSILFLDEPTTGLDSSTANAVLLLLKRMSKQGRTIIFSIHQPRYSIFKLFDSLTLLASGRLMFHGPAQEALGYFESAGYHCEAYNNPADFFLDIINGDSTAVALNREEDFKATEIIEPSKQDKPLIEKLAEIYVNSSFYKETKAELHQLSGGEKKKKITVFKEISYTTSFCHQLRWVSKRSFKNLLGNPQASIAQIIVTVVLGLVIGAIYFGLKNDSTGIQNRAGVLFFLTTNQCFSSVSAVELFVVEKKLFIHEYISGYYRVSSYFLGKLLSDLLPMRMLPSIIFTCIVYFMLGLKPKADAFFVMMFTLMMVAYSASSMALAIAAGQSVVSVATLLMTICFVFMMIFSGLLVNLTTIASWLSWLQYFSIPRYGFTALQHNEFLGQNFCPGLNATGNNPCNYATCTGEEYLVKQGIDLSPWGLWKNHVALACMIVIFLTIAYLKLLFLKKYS
Outline: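 Test compound (10 μM) permeability was measured in A–B and B–A directions across MDCKII‑BCRP and parental MDCKII monolayers. 3H‑prazosin (1 μM) served as positive control, with a BCRP inhibitor at 1 μM. Net efflux ratio = ER(BCRP) − ER(MDCKII).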

human MATE2-K = human MATE2-K (Homo sapiens, UniProt Q86VL8); assay: Transporter inhibition, probe substrate accumulation; type: in vitro ADME
Sequence of human MATE2-K (Q86VL8 1-566 isoform Q86VL8-3): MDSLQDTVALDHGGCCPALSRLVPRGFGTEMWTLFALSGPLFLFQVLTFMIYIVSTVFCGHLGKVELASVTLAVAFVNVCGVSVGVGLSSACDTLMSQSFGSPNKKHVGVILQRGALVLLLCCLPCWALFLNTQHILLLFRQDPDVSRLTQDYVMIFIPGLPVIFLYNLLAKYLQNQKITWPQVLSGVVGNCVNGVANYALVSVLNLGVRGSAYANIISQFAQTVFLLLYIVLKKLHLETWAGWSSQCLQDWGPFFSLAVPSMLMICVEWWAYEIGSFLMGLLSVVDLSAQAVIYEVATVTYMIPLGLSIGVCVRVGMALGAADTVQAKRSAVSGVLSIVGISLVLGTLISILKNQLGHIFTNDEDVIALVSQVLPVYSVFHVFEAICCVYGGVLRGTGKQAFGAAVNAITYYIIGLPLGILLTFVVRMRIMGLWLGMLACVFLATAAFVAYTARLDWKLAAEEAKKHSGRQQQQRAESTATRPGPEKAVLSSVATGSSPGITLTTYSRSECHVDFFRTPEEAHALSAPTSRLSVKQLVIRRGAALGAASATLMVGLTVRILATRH
Outline: as §1

[3] = tested on: brain 2‐arachidonoylglycerol (2‐AG); assay: 2‐arachidonoylglycerol; type: in vivo; settings: mouse, 10 mg·kg^−1 p.o.
Outline: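 Frozen brains were thawed at 4°C and weighed. Each sample was extracted with chloroform:MeOH (2:1) plus 0.1 M phosphate buffer, pH 5.6. Deuterated internal standards were spiked in: AEA‑d8, PEA‑d4 and OEA‑d2 for the fatty acid amides, and 2‑AG‑d8 for 2‑AG.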

[4] = pre‐incubation with BIA 10‐2474

Sequence of MDR1 (P08183 whole entry): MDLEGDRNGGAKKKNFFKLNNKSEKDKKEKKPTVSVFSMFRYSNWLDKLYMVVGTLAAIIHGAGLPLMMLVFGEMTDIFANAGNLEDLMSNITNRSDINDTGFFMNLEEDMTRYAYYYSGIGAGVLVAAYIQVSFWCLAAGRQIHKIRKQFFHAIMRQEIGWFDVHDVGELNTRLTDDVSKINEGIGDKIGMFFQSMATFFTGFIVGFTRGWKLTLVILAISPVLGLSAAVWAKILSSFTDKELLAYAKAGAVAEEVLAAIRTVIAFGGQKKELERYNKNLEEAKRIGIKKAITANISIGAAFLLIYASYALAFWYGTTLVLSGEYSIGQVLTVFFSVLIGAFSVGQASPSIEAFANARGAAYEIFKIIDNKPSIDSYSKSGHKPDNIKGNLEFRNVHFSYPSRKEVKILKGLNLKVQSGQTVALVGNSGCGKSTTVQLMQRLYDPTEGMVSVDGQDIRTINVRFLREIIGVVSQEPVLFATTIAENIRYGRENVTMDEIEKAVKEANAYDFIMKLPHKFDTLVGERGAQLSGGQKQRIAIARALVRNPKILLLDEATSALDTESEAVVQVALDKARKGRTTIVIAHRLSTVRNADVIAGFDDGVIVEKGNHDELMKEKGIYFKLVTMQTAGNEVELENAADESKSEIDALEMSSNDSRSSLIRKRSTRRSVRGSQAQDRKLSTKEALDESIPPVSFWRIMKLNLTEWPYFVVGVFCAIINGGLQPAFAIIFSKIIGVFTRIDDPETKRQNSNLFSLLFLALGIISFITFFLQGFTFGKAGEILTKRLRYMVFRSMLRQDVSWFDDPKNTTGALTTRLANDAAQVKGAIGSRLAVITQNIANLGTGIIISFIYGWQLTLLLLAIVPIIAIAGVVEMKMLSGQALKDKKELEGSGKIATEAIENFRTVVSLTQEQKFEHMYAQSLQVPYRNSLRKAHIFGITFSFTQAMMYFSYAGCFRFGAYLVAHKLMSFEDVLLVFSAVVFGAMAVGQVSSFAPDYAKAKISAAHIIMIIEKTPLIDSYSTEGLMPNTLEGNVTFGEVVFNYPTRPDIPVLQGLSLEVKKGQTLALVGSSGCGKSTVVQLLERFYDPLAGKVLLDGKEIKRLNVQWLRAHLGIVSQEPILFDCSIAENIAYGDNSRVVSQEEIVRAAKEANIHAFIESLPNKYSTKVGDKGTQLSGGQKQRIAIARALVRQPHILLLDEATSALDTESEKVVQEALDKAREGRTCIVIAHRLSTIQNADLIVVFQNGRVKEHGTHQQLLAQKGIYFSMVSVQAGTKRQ

CN(C(=O)n1cnc(-c2ccc[n+]([O-])c2)c1)C1CCCCC1 [BIA 10‐2474, 3‐(1‐(cyclohexyl (methyl)carbamoyl)‐1H‐imidazol‐4‐yl)pyridine 1‐oxide]
level in all brain sections ([1]; 24 hr after acute and 24, 48 and 72 hr after chronic administration): < 50 ng·g^−1 of tissue
brain levels, acute versus repeated oral administration ([1]; any brain region and time point): no significant differences
efflux ratio (MDR1; MDCK-MDR1, highest observed net efflux ratio (ERMDR1‐ERMDCKII)): 2.24
efflux ratio at 10 μM (MDR1; MDCK-MDR1, net ER, MDCKII‐MDR1, without inhibitor): 1.45
transporter specific fold accumulations [2]: < 2
effect on OATP1B3‐mediated probe substrate accumulation (human OATP1B3): did not influence
inhibitory effect on CYP2A6 (CYP2A6): did not exhibit any inhibitory effects
brain histopathology (rat brain): no abnormalities
overt behavioural abnormalities during treatment (rat brain): none of the animals used in this study showed any overt behavioural abnormalities
inhibitory effect on CYP3A4 [midazolam] (CYP3A4; 0.33–99.2 μM, co‐ and pre‐incubation): did not exhibit any inhibitory effects
inhibition of CYP3A4 (testosterone as substrate) (CYP3A4; co‐incubation): minor inhibition
inhibition of CYP3A4 (testosterone as substrate) (CYP3A4; [4]): no effect
inhibition of CYP2D6 (CYP2D6; co‐incubation): minor inhibition
inhibition of CYP2D6 (CYP2D6; [4]): no effect
effect on OATP1B1‐mediated probe substrate accumulation (human OATP1B1): did not influence
inhibition (OAT3): 34%
inhibition at 10 μg·ml^−1 (OCT1): 26%
rats in which PLA2g6 was completely inhibited (CaI‐PLA2 (PLA2G6); 30 mg·kg^−1): four out of six rats
rats in which PLA2g6 was completely inhibited (CaI‐PLA2 (PLA2G6); 100 mg·kg^−1): three out of six rats
inhibitory effect on CYP2C9 (CYP2C9): did not exhibit any inhibitory effects
inhibitory effect on CYP2C19 (CYP2C19): did not exhibit any inhibitory effects
inhibition at 10 μg·ml^−1 (OCT2): 25%
efflux ratio (BCRP; highest observed net efflux ratio (ERBCRP‐ERMDCKII), 10 and 1 μM): 5.7
efflux ratio (BCRP; net ER, MDCKII‐BCRP, without inhibitor): 4.95
efflux ratio (BCRP; with Ko143 1 μM, net ER, MDCKII‐BCRP, with 1 μM of Ko143): 0.03
maximum inhibition, MATE2‐K (human MATE2-K): 59%
IC50 (human MATE2-K; IC50, MATE2‐K‐mediated probe substrate accumulation): 3.43 µM and 3.4 µM
brain 2‐AG level ([3]; 1 hr, vehicle 45.1 ± 7.9): 30.4 ± 11.7 µg/g
brain 2‐AG level ([3]; 4 hr, vehicle 40.9 ± 3.4): 44.5 ± 4.9 µg/g
brain 2‐AG level ([3]; 8 hr, vehicle 39.0 ± 13.2): 34.9 ± 7.7 µg/g
brain 2‐AG level ([3]; 24 hr, vehicle 38.0 ± 5.7): 31.4 ± 9.4 µg/g
